Results reported in ChEMBL document CHEMBL3232894, “Discovery of AMG 925, a FLT3 and CDK4 dual kinase inhibitor with preferential affinity for the activated state of FLT3” (J Med Chem, 2014).

What was measured:
[1] = tested on: U-937; test: Antiproliferative activity against human U937 cells assessed as incorporation of [3H]thymidine into DNA after 72 hrs by beta-plate counting analysis
[2] = molecular target: T1, Receptor-type tyrosine-protein kinase FLT3 (Homo sapiens, UniProt P36888); test: Binding affinity to wild type FLT3 (unknown origin)
T1 sequence (P36888 whole entry): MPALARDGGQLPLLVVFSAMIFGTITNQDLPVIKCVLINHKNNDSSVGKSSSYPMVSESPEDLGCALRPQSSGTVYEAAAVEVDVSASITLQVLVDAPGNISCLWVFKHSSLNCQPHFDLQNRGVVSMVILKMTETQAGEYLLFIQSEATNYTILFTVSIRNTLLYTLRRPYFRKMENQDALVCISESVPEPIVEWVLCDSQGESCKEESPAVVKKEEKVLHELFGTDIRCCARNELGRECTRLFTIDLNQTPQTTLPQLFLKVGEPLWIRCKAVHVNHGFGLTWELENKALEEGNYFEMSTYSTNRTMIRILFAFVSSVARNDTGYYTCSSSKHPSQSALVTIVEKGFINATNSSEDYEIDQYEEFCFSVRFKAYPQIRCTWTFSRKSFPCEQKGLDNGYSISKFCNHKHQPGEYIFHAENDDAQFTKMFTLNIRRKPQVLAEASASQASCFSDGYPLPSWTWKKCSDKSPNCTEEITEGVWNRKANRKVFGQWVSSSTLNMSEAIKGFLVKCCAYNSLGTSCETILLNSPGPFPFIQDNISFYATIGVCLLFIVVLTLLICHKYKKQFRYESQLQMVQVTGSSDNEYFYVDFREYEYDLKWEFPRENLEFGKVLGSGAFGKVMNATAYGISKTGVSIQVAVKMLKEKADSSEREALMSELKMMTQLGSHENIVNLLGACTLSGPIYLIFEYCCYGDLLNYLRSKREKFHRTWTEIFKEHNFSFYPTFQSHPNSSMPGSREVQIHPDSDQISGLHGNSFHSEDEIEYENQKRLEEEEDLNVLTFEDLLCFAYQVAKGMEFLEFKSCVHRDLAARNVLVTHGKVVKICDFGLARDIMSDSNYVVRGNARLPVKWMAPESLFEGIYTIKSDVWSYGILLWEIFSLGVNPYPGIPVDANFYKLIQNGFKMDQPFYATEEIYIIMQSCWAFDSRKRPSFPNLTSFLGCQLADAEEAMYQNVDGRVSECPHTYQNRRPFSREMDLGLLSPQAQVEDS

[3] = molecular target: Receptor-type tyrosine-protein kinase FLT3 (Homo sapiens, UniProt P36888, N841I); test: Binding affinity to FLT3 N841I mutant (unknown origin)
[4] = molecular target: Receptor-type tyrosine-protein kinase FLT3 (Homo sapiens, UniProt P36888, D835Y); test: Binding affinity to FLT3 D835Y mutant (unknown origin)
[5] = tested on: Mus musculus; test: Toxicity in CrTac:NCR-Foxn1nu (NCR) nude mouse xenografted with human MOLM13 cells assessed as body weight loss at 25 to 150 mg/kg, po administered qd for 8 days; assay type: organism-based, MOLM-13; parameters: dose 25-150 mg/kg, route oral; conditions: in vivo, 192 h
In short: (§1)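 Body weight tracked throughout the 8-day once-daily oral study in NCR nude mice carrying MOLM13 xenografts. Doses were 25, 50, 75 and 150 mg/kg, with a vehicle control.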

[6] = Volume of distribution at steady state in iv dosed dog; assay type: ADME, organism-based, Canis lupus familiaris; conditions: in vivo, read-out: Vdss
In short: (§2)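 Intravenous and oral (gavage, solution) PK in rat, dog and cynomolgus monkey. The rat vehicle for both routes was water/acetate/tween at pH 4, 96/3/1 (v/v/v). Dog and monkey iv doses used 40% PG aqueous solution at pH 2, and their oral doses used 20% captisol aqueous solution.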

[7] = molecular target: Receptor-type tyrosine-protein kinase FLT3 (Homo sapiens, UniProt P36888, ITD); test: Inhibition of FLT3 ITD mutant in human MOLM13 cells assessed as inhibition of STAT5 phosphorylation at Tyr694 after 24 hrs; assay type: cell-based, MOLM-13
[8] = Elimination half-life in iv dosed cynomolgus monkey; assay type: ADME, organism-based, Macaca fascicularis; conditions: in vivo, read-out: beta t1/2 (converted); in short: as §2
[9] = tested on: MOLM-13; test: cells; conditions: Homo sapiens
[10] = Antiproliferative activity against Rb-negative human MDA-MB-436 cells assessed as incorporation of [3H]thymidine into DNA after 72 hrs by beta-plate counting analysis; assay type: functional
[11] = Volume of distribution at steady state in iv dosed cynomolgus monkey; assay type: ADME, organism-based, Macaca fascicularis; conditions: in vivo, read-out: Vdss; in short: as §2
[12] = molecular target: Receptor-type tyrosine-protein kinase FLT3 (Homo sapiens, UniProt P36888, K663Q); test: Binding affinity to FLT3 K663Q mutant (unknown origin)
[13] = Volume of distribution at steady state in iv dosed rat; assay type: ADME, organism-based; conditions: in vivo, read-out: Vdss; in short: as §2
[14] = tested on: MOLM-13; test: Antiproliferative activity against human MOLM13 cells harboring FLT3 ITD mutant assessed as incorporation of [3H]thymidine into DNA after […] by beta-plate counting analysis; assay type: functional, cell-based
[15] = Oral bioavailability in dog; assay type: ADME, organism-based, Canis lupus familiaris; conditions: in vivo; in short: as §2
[16] = molecular target: Cyclin-dependent kinase 4/cyclin D1 (Homo sapiens, UniProt P11802); test: Inhibition of CDK4/cyclin D1 (unknown origin) using Rb as substrate after 60 mins by scintillation counting analysis in presence of [r-33P]ATP; assay type: protein-complex assay
Chain of Cyclin-dependent kinase 4/cyclin D1 (P11802 whole entry): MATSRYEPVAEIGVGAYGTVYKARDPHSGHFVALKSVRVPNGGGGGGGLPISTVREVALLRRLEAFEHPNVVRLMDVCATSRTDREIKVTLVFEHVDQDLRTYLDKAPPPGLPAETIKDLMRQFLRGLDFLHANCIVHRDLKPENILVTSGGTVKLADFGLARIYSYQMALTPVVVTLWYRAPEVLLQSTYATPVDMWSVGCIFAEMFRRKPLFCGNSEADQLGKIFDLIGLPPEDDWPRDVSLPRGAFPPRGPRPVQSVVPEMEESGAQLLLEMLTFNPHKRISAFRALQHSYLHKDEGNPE
Chain of Cyclin-dependent kinase 4/cyclin D1 (P24385 whole entry, further chain): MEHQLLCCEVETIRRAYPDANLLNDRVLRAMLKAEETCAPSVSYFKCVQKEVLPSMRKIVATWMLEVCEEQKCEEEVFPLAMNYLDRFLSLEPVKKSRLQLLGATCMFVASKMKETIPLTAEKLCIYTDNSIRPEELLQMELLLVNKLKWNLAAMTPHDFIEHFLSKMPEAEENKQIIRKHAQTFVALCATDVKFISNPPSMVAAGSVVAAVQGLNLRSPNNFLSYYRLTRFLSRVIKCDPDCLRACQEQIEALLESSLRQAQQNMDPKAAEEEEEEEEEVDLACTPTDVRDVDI

[17] = tested on: MOLM-13; test: Antitumor activity against human MOLM13 cells xenografted in po dosed CrTac:NCR-Foxn1nu (NCR) nude mouse assessed as tumor growth inhibition administered qd for 8 days; assay type: functional
In short: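 Oral dosing once daily, day 5 to day 13, in NCR nude mice bearing established subcutaneous human MOLM13 AML xenografts, at 25, 50, 75 and 150 mg/kg against a vehicle group. Tumor growth inhibition read on day 14. AUC comes from terminal PK on plasma collected after the final dose.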

[18] = Clearance in iv dosed dog; assay type: ADME, organism-based, Canis lupus familiaris; conditions: in vivo; in short: as §2
[19] = tested on: U-937; test: Induction of apoptosis in human U937 cells harboring wild type FLT3 at 1 uM after 48 hrs by Annexin V/Sytox Green staining based flow cytometry; assay type: functional
In short: (§3)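 MOLM13, sorafenib-resistant MOLM13 and U937 cells were each exposed to compound at 1 μM for 48 h. Cells were then stained with Annexin V/Sytox Green and analysed by flow cytometry. Readout is apoptotic cells as a percentage of all cells analysed.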

[20] = tested on: MOLM-13; test: Induction of apoptosis in human MOLM13 cells harboring FLT3 ITD mutant at 1 uM after 48 hrs by Annexin V/Sytox Green staining based flow cytometry; assay type: functional; in short: as §3
[21] = tested on: MOLM-13; test: Induction of apoptosis in sorafenib-resistant human MOLM13 cells harboring FLT3 ITD+D835Y mutant at 1 uM after 48 hrs by Annexin V/Sytox Green staining based flow cytometry; assay type: functional; in short: as §3
[22] = molecular target: Cyclin-dependent kinase 1/cyclin B1 (Homo sapiens, UniProt P06493); test: Inhibition of CDK1/cyclin B (unknown origin) using histone H1 as substrate after 60 mins by scintillation counting analysis in presence of [r-33P]ATP; assay type: protein-complex assay
Chain of Cyclin-dependent kinase 1/cyclin B1 (P06493 whole entry): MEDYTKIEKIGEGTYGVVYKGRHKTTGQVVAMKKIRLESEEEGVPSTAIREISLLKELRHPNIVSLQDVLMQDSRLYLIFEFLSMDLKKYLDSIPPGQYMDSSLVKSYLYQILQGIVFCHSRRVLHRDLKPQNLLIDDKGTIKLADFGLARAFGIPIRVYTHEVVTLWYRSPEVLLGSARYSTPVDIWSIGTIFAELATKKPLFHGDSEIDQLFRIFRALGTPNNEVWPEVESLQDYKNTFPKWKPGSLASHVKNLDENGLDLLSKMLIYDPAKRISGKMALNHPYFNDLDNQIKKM
Chain of Cyclin-dependent kinase 1/cyclin B1 (P14635 whole entry, further chain): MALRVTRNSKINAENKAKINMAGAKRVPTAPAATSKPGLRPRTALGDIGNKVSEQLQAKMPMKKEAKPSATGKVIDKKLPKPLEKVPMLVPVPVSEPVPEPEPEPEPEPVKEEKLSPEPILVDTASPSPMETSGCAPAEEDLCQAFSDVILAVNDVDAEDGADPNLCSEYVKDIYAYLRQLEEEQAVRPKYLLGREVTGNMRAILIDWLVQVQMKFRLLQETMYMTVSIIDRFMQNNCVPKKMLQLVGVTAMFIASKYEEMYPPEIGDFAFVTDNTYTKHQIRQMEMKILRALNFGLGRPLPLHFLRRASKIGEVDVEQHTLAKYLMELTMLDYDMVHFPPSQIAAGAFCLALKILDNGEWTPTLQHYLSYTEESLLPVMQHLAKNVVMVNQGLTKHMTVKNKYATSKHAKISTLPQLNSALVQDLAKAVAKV

[23] = tested on: MOLM-13; test: Antiproliferative activity against human MOLM13 cells harboring FLT3 ITD mutant assessed as incorporation of [3H]thymidine into DNA after 72 hrs by beta-plate counting analysis; assay type: functional, cell-based
[24] = Elimination half-life in iv dosed dog; assay type: ADME, organism-based, Canis lupus familiaris; conditions: in vivo, read-out: beta t1/2 (converted); in short: as §2
[25] = tested on: Mus musculus; test: Toxicity in po dosed CrTac:NCR-Foxn1nu (NCR) nude mouse xenografted with human MOLM13 cells administered qd for 8 days; assay type: organism-based, MOLM-13; conditions: in vivo, 192 h; in short: as §1

IC50 [1]: 52 nM | Kd [2]: 4 nM | Kd [3]: 4 nM | Kd [4]: 1 nM | Vd [6]: 2.6 L/kg | IC50 [7]: 5 nM | half-life [8]: 6.6 h | IC50 [9]: 23 nM | Vd [11]: 3.2 L/kg | Kd [12]: 4 nM | Vd [13]: 1.8 L/kg | IC50 [14]: 28 nM | bioavailability [15]: 100% | IC50 [16]: 3 nM | clearance [18]: 23.5 mL/min/kg | IC50 [22]: 2220 nM | IC50 [23]: 19 nM | half-life [24]: 4.1 h
Structure (SMILES): C[C@H]1CC[C@H](n2c3cnccc3c3cnc(Nc4ccc5c(n4)CCN(C(=O)CO)C5)nc32)CC1
Activity [5]: 10% | IC50 [10]: 3830 nM | TGI [17]: Dose-dependent effect | ED50 ([17]; MOLM-13, po, 192 h): 22 mg/kg | Activity [19]: 23.68% | Activity [20]: 82.3% | Activity [21]: 70.86% | Activity [25]: Non-toxic
